A selection: hits, their analogues and other compounds. The true share with any hit is near 2.3%.
MEKK3 PB1 HTS: modulators of MEKK3-MEK5 PB1 binding, primary screen, biochemical, wildtype MEKK3, multiplex bead flow cytometry, Alexa488-MEK5; bead-based flow cytometry, Alexa488-MEK5 binding to MEKK3; actives lie on both sides; 0 = blocked by unlabeled MEK5, 100 = vehicle; Mitogen-activated protein kinase kinase kinase 3 (Homo sapiens), Q99759; binding response (% of control), % at 10 µM; 1.4% of 290,000 active; AID 1529, 2009;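 active means binding response more than 3 SD above or below the average of its plate-row segment, actives on both sides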;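 further: Alexa488 bead fluorescence after subtracting the streptavidin-only scavenger bead signal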
Target sequence (Q99759 whole entry, looked up): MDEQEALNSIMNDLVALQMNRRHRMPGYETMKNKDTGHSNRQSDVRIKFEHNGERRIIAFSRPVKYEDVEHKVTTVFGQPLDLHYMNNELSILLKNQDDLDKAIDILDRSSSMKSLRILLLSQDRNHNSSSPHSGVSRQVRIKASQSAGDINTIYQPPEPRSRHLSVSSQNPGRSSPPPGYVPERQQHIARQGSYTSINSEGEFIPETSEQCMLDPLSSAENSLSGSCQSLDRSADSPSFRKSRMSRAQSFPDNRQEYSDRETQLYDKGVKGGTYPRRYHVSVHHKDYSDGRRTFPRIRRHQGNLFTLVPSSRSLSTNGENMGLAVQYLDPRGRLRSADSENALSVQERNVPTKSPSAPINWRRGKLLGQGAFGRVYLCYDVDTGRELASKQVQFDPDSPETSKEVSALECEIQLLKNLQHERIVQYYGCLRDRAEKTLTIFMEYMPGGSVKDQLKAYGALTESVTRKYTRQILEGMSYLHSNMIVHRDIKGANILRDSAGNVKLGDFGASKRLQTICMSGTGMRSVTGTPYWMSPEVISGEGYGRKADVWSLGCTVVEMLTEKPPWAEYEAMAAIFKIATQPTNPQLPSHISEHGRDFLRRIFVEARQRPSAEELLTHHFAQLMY
MEKK2wt PB1 HTS: modulators of MEK5 binding to wildtype MEKK2, primary screen, biochemical, multiplex bead flow cytometry, Alexa488-MEK5. Mitogen-activated protein kinase kinase kinase 2 (Homo sapiens), Q9Y2U5. Alexa488-MEK5 binding to MEKK2 WT; actives lie on both sides. binding response (% of control), % at 10 µM. 1.1% of 290,000 active. AID 1531, 2009; in the data active means binding response below about 67% or above about 130%
MEKK2 mut-MEK5: MEK5 binding signal on mutant MEKK2 PB1, primary screen, biochemical, multiplex bead flow cytometry, Alexa488-MEK5. Alexa488-MEK5 binding to MEKK2 mutant. 0.35% of 290,000 active. percent response, % at 10 µM; in the data active means percent response above about 24%, passing the limit was not always enough
Arr AP2 block: inhibitors of beta-arrestin/AP2 binding, primary screen, biochemical, GPCR trafficking, flow cytometry. beta-arrestin 1 C-terminal peptide binding to AP2 beta2-adaptin appendage (human). FITC-arrestin peptide / GST-AP2 beads; AP2 beta2 appendage carries R879A mutation. inhibition, % at 10 µM. 0.31% of 340,000 active. AID 504490, 2011;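 active means inhibition above a set limit, near 3 SD of compounds lacking own fluorescence, cut at about 54% in these data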;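 further: plate controls were DMSO wells for no effect and 5 µM unlabelled arrestin peptide for full effect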
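Material – GST-tagged AP2 beta2-adaptin appendage (R879A) on 4 µm glutathione beads · Probe or stimulus – fluorescein-tagged arrestin peptide at 50 nM final · Timing – 12 min plus 1 h, RT · Detection – bead flow cytometry, FITC channel · Read-out basis – inhibition as reduced fluorescein signal on beads, percent · Medium – PBS plus Tween 20 (0.05%) and BSA (0.1%)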
MEKK2wt confirm: modulators of MEK5 binding to wildtype MEKK2, confirmation, biochemical, single concentration, multiplex bead flow cytometry; Alexa488-MEK5 binding to MEKK2 WT; actives lie on both sides; binding response (% of control), % at 10 µM; 2.4% of 5,900 active; shares compounds with MEKK3 PB1 HTS; in the data active means binding response below about 16% or above about 210%; inactive means in between
MEKK2mut-MEK5: mutant MEKK2 PB1-MEK5 binding signal retest – biochemical, single concentration, multiplex bead flow cytometry, confirmation. shares compounds with MEKK3 PB1 HTS. Alexa488-MEK5 binding to MEKK2 mutant. percent response, % at 10 µM. 2% of 5,900 active. AID 1893, 2009; in the data active means percent response mostly above about 71%, no sharp cut-off; inactive means mostly below about 38%;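 further: higher means compound restores mutant binding toward wildtype level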
MEKK3-MEK5 inh: MEKK3 wild-type PB1 binding to MEK5, inhibitors, confirmation, biochemical, bead multiplex flow cytometry, single concentration, wildtype; shares compounds with MEKK3 PB1 HTS; Alexa488-MEK5 binding to MEKK3; active compounds read low; binding response (% of control), % at 10 µM; 1.8% of 5,900 active;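 active means binding response below 72% of control, or above a set upper limit, though filed actives all read lower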;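 further: 100% = DMSO only wells and 0% = binding blocked by excess unlabeled MEK5; lower values mean stronger disruption of MEK5 binding to MEKK3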
Starred values were filed as active, the others as inactive; x = no result given; [ ] = dose if it differs, or a comment.

SMILES | MEKK3 PB1 HTS | MEKK2wt PB1 HTS | MEKK2 mut-MEK5 | Arr AP2 block | MEKK2wt confirm | MEKK2mut-MEK5 | MEKK3-MEK5 inh
CNC(=O)COC(=O)CNC(=O)c1cc(Cl)cc([N+](=O)[O-])c1 | 127.0 | 115.0 | -2.0 | 35.7 | x | x | x
COc1ccc(-n2cc(CN3CCCC3)c(-c3cccc(F)c3)n2)cc1 | 93.0 | 112.0 | 8.0 | 0.9 | x | x | x
CCCCNC(=S)Nc1ccccc1F | 111.0 | 108.0 | 25.0* | 16.2 | 108.0 | 0.0 | 101.0
CN(C)CCCN(C(=O)c1ccc(C(=O)c2ccccc2)cc1)c1nc2cc3c(cc2s1)OCCO3 | 107.0 | 166.0* | 27.0* | -8.3 | 155.0 | 23.0 | 107.0
O=C(CCn1c(=O)[nH]c2ccsc2c1=O)N1CCN(c2cccc(Cl)c2)CC1 | 121.0 | 119.0 | 8.0 | 7.9 | x | x | x
C#CCOCCOCCOCCNc1nc(N2CCOCC2)nc(N2CCN(C(=O)[C@H](Cc3cc4ccccc4[nH]3)n3cc([C@@H](N)CC(C)C)nn3)CC2)n1 | 107.0 | 136.0 | 25.0 | 3.4 | x | x | x
COc1ccc(CN2CCN(C(c3ccc(F)cc3)c3ccc(F)cc3)CC2)c(OC)c1OC | 114.0 | 183.0* | 15.0 | -3.3 | 138.0 | 34.0 | 105.0
COc1ccc(-c2coc3c(CN4CCCCC4)c(O)c(CN4CCCCC4)c(O)c3c2=O)cc1 | 107.0 | 144.0* | 18.0 | x | 150.0 | 31.0 | 105.0
C=C(C)Cn1c(SCC#N)nc2ccccc2c1=O | 82.0*[inhibitor] | 92.0 | -10.0 | -3.5 | 101.0 | -1.0 | 104.0
Nc1ccccc1SC1CC(=O)N(c2ccccc2Cl)C1=O (configuration not stated) | 49.0*[inhibitor] | 59.0 | -24.0 | -2.9 | 101.0 | 7.0 | 102.0
Cc1onc(-c2ccccc2)c1-c1csc(N/N=C/c2ccccc2)n1 | 68.0*[inhibitor] | 74.0 | -17.0 | -3.7 | 99.0 | -1.0 | 99.0
CCOC(=O)C1=CN(C(C)C)CCC1=O | x | x | x | 45.1 | x | x | x
CC(C)CNC(=O)c1ccccc1C(=O)NC1(C(=O)NCC(C)C)CCCC1 | x | x | x | 5.1 | x | x | x
O=C(CN1CCN(Cc2ccccc2Cl)C1=O)NCCCN1CCOCC1 | 100.0 | 100.0 | 0.0 | 0.2 | x | x | x
Cc1nc2ccccc2c(-c2ccccc2)c1CC(=O)O | 168.0* | 114.0 | 3.0 | 7.7 | 111.0 | 2.0 | 105.0
O=c1c(-c2ccc(Br)cc2)coc2c(CN3CCCCC3)c(O)ccc12 | 100.0 | 103.0 | 2.0 | -2.5 | x | x | x
CCCn1c(C)cc(-c2csc(N)n2)c1C | 88.0 | 93.0 | -2.0 | 25.4 | x | x | x
COc1ccc(Br)cc1CN1CCN(Cc2c[nH]c3ccccc23)CC1 | 94.0 | 117.0 | 27.0* | -10.4 | 138.0 | 19.0 | 107.0
COc1ccc(C(CNC(=O)c2oc3ccc(F)cc3c2C)N2CCCCC2)cc1 (configuration not stated) | 102.0 | 120.0 | 7.0 | -6.5 | x | x | x
O=C(O)CC(NS(=O)(=O)c1c(F)cc(F)cc1Br)c1ccccc1Cl (configuration not stated) | 115.0 | 114.0 | 279.0* | 10.8 | 101.0 | -7.0 | 98.0
CN(C)CCCN(C(=O)c1ccc(S(=O)(=O)N2CCc3ccccc32)cc1)c1nc2ccc(F)cc2s1 | 101.0 | 166.0* | 25.0* | 26.9 | 186.0 | 50.0 | 107.0
CCC12CC3CC(C1)CC(C(=O)NNC(N)=O)(C3)C2 | 128.0* | 122.0 | 18.0 | -4.7 | 95.0 | -5.0 | 97.0
COc1cc(NC(=O)c2cc(C)nc3ccccc23)cc(OC)c1 | 129.0* | 117.0 | 7.0 | 5.7 | 96.0 | -4.0 | 98.0
Cn1c(Cn2c(C(F)(F)F)nc3ccccc32)nc2ccccc21 | 109.0 | 110.0 | 24.0* | 0.3 | 102.0 | 5.0 | 103.0
